In ChEMBL document CHEMBL3046209, “Semisynthesis and quantitative structure-activity relationship (QSAR) study of novel aromatic esters of 4'-demethyl-4-deoxypodophyllotoxin as insecticidal agents” (2009):

Legend:
Assay type in all cases: functional
Mythimna separata [1] = experiment: In vivo insecticidal activity against pre-third-instar larval stage of Mythimna separata (Oriental armyworm) in corn leaves assessed as corrected mortality rate at 1 mg/ml treated for 3 secs before larval infestation measured after 12 days by leaf-dipping method; details: 288 h
Method in brief: (§1)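 Leaf-dip assay: fresh corn leaves dipped 3 s in 1 mg/mL compound in acetone, then air-dried; acetone-only leaves served as control. Groups of 10 pre-third-instar larvae per dish fed treated leaves, replaced when consumed. After 48 h all dishes switched to untreated fresh leaves until adult emergence. Held at 25 ± 2 °C, RH 65–80%, 12 h/12 h light/dark. Corrected mortality scored.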

Mythimna separata [2] = experiment: In vivo insecticidal activity against pre-third-instar larval stage of Mythimna separata (Oriental armyworm) in corn leaves assessed as corrected mortality rate at 1 mg/ml treated for 3 secs before larval infestation measured after 36 days by leaf-dipping method; details: 864 h; method in brief: as §1
Mythimna separata [3] = experiment: In vivo insecticidal activity against pre-third-instar larval stage of Mythimna separata (Oriental armyworm) in corn leaves assessed as corrected mortality rate at 1 mg/ml treated for 3 secs before larval infestation measured after 24 days by leaf-dipping method; details: 576 h; method in brief: as §1

SMILES | mortality at 1000 µg/mL (Mythimna separata [1]) [%] | mortality at 1000 µg/mL (Mythimna separata [2]) [%] | mortality at 1000 µg/mL (Mythimna separata [3]) [%]
COc1cc([C@@H]2c3cc4c(cc3C[C@H]3COC(=O)[C@@H]32)OCO4)cc(OC)c1OC(=O)c1ccccc1Cl | 17.8 | 37 | 25
COc1cc([C@@H]2c3cc4c(cc3C[C@H]3COC(=O)[C@@H]32)OCO4)cc(OC)c1OC(=O)Cc1cccc2ccccc12 | 7.1 | 37 | 17.8
COc1cc([C@@H]2c3cc4c(cc3C[C@H]3COC(=O)[C@@H]32)OCO4)cc(OC)c1OC(=O)c1cccc([N+](=O)[O-])c1 | 3.5 | 51.8 | 14.2
COc1cc([C@@H]2c3cc4c(cc3C[C@H]3COC(=O)[C@@H]32)OCO4)cc(OC)c1OC(=O)c1ccc([N+](=O)[O-])cc1 | 7.1 | 40.7 | 17.8
COc1cc([C@@H]2c3cc4c(cc3C[C@H]3COC(=O)[C@@H]32)OCO4)cc(OC)c1OC(=O)c1cc([N+](=O)[O-])cc([N+](=O)[O-])c1 | 14.2 | 22.2 | 25
COc1cc([C@@H]2c3cc4c(cc3C[C@H]3COC(=O)[C@@H]32)OCO4)cc(OC)c1OC(=O)/C=C/c1ccccc1 | 10.7 | 48.1 | 17.8
COc1cc([C@@H]2c3cc4c(cc3C[C@H]3COC(=O)[C@@H]32)OCO4)cc(OC)c1OC(=O)c1cccnc1 | 3.5 | 62.9 | 10.7
COc1cc([C@@H]2c3cc4c(cc3C[C@H]3COC(=O)[C@@H]32)OCO4)cc(OC)c1OC(=O)CCCc1c[nH]c2ccccc12 | 10.7 | 40.7 | 14.2
COc1cc([C@@H]2c3cc4c(cc3C[C@H]3COC(=O)[C@@H]32)OCO4)cc(OC)c1OC(=O)c1ccncc1 | 14.2 | 59.2 | 21.4
COc1ccc(C(=O)Oc2c(OC)cc([C@@H]3c4cc5c(cc4C[C@H]4COC(=O)[C@@H]43)OCO5)cc2OC)cc1 | 3.5 | 25.9 | 21.4
COc1cc([C@@H]2c3cc4c(cc3C[C@H]3COC(=O)[C@@H]32)OCO4)cc(OC)c1OC(=O)c1ccc(Cl)cc1 | 0 | 29.6 | 14.2
COc1cc([C@@H]2c3cc4c(cc3C[C@H]3COC(=O)[C@@H]32)OCO4)cc(OC)c1OC(=O)Cc1ccccc1 | 10.7 | 29.6 | 25
COc1cc([C@@H]2c3cc4c(cc3C[C@H]3COC(=O)[C@@H]32)OCO4)cc(OC)c1OC(=O)c1ccccc1 | 28.5 | 48.1 | 42.8
COc1cc([C@@H]2c3cc4c(cc3C[C@H]3COC(=O)[C@@H]32)OCO4)cc(OC)c1OC(=O)c1ccc(C)cc1 | 7.1 | 33.3 | 17.8
COc1cc([C@@H]2c3cc4c(cc3C[C@H]3COC(=O)[C@@H]32)OCO4)cc(OC)c1OC(=O)c1cccc(C)c1 | 17.8 | 40.7 | 25
CC(=O)O[C@@H]1C[C@H](O)[C@@]23CO[C@@H](O)[C@]1(C)[C@@H]2C[C@@H](O)[C@]1(C)[C@@H]3C(=O)[C@H](OC(C)=O)[C@@]2(C)[C@H](c3ccoc3)C[C@H]3O[C@]321 [TOOSENDANIN] | 21.4 | 40.7 | 35.7
